Results: ChEMBL document CHEMBL1649552 (2009)
Values after ≈ are worked out from the molar mass of the structure shown.

Experiments:
Format in all cases: functional
[1] = system: Streptococcus pneumoniae; experiment: Antibacterial activity against Streptococcus pneumoniae assessed as susceptible isolates by CLSI M100-S17 method
Summary of the method: (§1)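 CLSI broth microdilution on clinical isolates, using frozen in-house-prepared panels of test and comparator agents. MICs were read after 20 to 24 h incubation at 35°C in ambient air. Susceptible/intermediate categories were assigned by CLSI M100-S17 guidelines.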

[2] = system: Streptococcus pneumoniae; experiment: Antibacterial activity against Streptococcus pneumoniae assessed as resistant isolates by CLSI M100-S17 method
Summary of the method: (§2)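 Clinical isolates were tested by CLSI broth microdilution in frozen, in-house-prepared 96-well panels of the test agent and comparator agents. MICs were read and classed as susceptible, intermediate or resistant using CLSI M100-S17 breakpoints. The value is the share of isolates in each category.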

[3] = system: Streptococcus pneumoniae; experiment: Antibacterial activity against Streptococcus pneumoniae assessed as intermediate isolates by CLSI M100-S17 method; summary of the method: as §1
[4] = system: Streptococcus pneumoniae; experiment: Antibacterial activity against Streptococcus pneumoniae by CLSI M100-S17 method
[5] = system: Staphylococcus aureus; experiment: Antibacterial activity against methicillin-resistant Staphylococcus aureus assessed as resistant isolates by CLSI M100-S17 method
[6] = system: Streptococcus agalactiae; experiment: Antibacterial activity against Streptococcus agalactiae by CLSI M100-S17 method
[7] = system: Staphylococcus aureus; experiment: Antibacterial activity against methicillin-resistant Staphylococcus aureus assessed as susceptible isolates by CLSI M100-S17 method
[8] = system: Staphylococcus aureus; experiment: Antibacterial activity against methicillin-susceptible Staphylococcus aureus assessed as susceptible isolates by CLSI M100-S17 method
[9] = system: Staphylococcus epidermidis; experiment: Antibacterial activity against methicillin-susceptible Staphylococcus epidermidis assessed as resistant isolates by CLSI M100-S17 method
[10] = system: Staphylococcus aureus; experiment: Antibacterial activity against methicillin-susceptible Staphylococcus aureus by CLSI M100-S17 method
[11] = system: Enterococcus faecalis; experiment: Antibacterial activity against Enterococcus faecalis by CLSI M100-S17 method
[12] = system: Staphylococcus aureus; experiment: Antibacterial activity against methicillin-susceptible Staphylococcus aureus assessed as resistant isolates by CLSI M100-S17 method
[13] = system: Staphylococcus epidermidis; experiment: Antibacterial activity against methicillin-susceptible Staphylococcus epidermidis assessed as susceptible isolates by CLSI M100-S17 method
[14] = system: Staphylococcus epidermidis; experiment: Antibacterial activity against methicillin-resistant Staphylococcus epidermidis assessed as susceptible isolates by CLSI M100-S17 method
[15] = system: Staphylococcus aureus; experiment: Antibacterial activity against methicillin-resistant Staphylococcus aureus by CLSI M100-S17 method
[16] = system: Staphylococcus aureus; experiment: Antibacterial activity against methicillin-resistant Staphylococcus aureus assessed as intermediate isolates by CLSI M100-S17 method
[17] = system: Staphylococcus aureus; experiment: Antibacterial activity against methicillin-susceptible Staphylococcus aureus assessed as intermediate isolates by CLSI M100-S17 method
[18] = system: Streptococcus pyogenes; experiment: Antibacterial activity against Streptococcus pyogenes assessed as susceptible isolates by CLSI M100-S17 method; summary of the method: as §1
[19] = system: Staphylococcus epidermidis; experiment: Antibacterial activity against methicillin-resistant Staphylococcus epidermidis by CLSI M100-S17 method
[20] = system: Staphylococcus epidermidis; experiment: Antibacterial activity against methicillin-susceptible Staphylococcus epidermidis by CLSI M100-S17 method
[21] = system: Streptococcus agalactiae; experiment: Antibacterial activity against Streptococcus agalactiae assessed as intermediate isolates by CLSI M100-S17 method; summary of the method: as §1
[22] = system: Streptococcus agalactiae; experiment: Antibacterial activity against Streptococcus agalactiae assessed as susceptible isolates by CLSI M100-S17 method; summary of the method: as §1
[23] = system: Streptococcus pyogenes; experiment: Antibacterial activity against Streptococcus pyogenes assessed as intermediate isolates by CLSI M100-S17 method; summary of the method: as §1
[24] = system: Staphylococcus epidermidis; experiment: Antibacterial activity against methicillin-susceptible Staphylococcus epidermidis assessed as intermediate isolates by CLSI M100-S17 method
[25] = system: Enterococcus faecium; experiment: Antibacterial activity against Enterococcus faecium by CLSI M100-S17 method
[26] = system: Streptococcus pyogenes; experiment: Antibacterial activity against Streptococcus pyogenes assessed as resistant isolates by CLSI M100-S17 method; summary of the method: as §2
[27] = system: Staphylococcus epidermidis; experiment: Antibacterial activity against methicillin-resistant Staphylococcus epidermidis assessed as resistant isolates by CLSI M100-S17 method
[28] = system: Streptococcus agalactiae; experiment: Antibacterial activity against Streptococcus agalactiae assessed as resistant isolates by CLSI M100-S17 method; summary of the method: as §2

Q: With `CO/N=C(\C(=O)N[C@@H]1C(=O)N2C(C(=O)O)=C(CSc3nc(=O)c(O)nn3C)CS[C@H]12)c1csc(N)n1` [CEFTRIAXONE] as the molecule, how does the Activity [1] read?
A: The Activity was 99.7%.

Q: What about the Activity [2] of the same molecule?
A: The Activity was 0.1%.

Q: And the Activity [3]?
A: Its Activity is 0.2%.

Q: And the MIC50 [4]?
A: The MIC50 was at most 0.06 µg/mL.

Q: What about the MIC90 [4] of the same molecule?
A: Its MIC90 is 0.12 µg/mL (≈ 0.216 µM).

Q: Which Activity [5] does the source give for `CCC[C@@H]1C[C@@H](C(=O)N[C@@H]([C@H]2O[C@H](SC)[C@H](O)[C@@H](O)[C@H]2O)[C@H](C)Cl)N(C)C1` [CLINDAMYCIN] here?
A: The Activity was 61.8%.

Q: And the MIC50 [6]?
A: The MIC50 was at most 0.06 µg/mL.

Q: And the MIC90 [6]?
A: Its MIC90 is over 8 µg/mL.

Q: And the Activity [7]?
A: The Activity was 37.9%.

Q: What about the Activity [8] of the same molecule?
A: Its Activity is 91%.

Q: What about the Activity [9] of the same molecule?
A: The Activity was 38.9%.

Q: And the MIC50 [10]?
A: The MIC50 was at most 0.12 µg/mL.

Q: And the MIC90 [10]?
A: Its MIC90 is at most 0.12 µg/mL.

Q: And the MIC50 [11]?
A: Its MIC50 is over 8 µg/mL.

Q: What about the MIC90 [11] of the same molecule?
A: Its MIC90 is over 8 µg/mL.

Q: What about the Activity [12] of the same molecule?
A: The Activity was 8.6%.

Q: What about the Activity [13] of the same molecule?
A: The Activity was 61.1%.

Q: And the Activity [14]?
A: Its Activity is 10%.

Q: And the MIC50 [15]?
A: The MIC50 was over 8 µg/mL.

Q: What about the MIC90 [15] of the same molecule?
A: Its MIC90 is over 8 µg/mL.

Q: What about the Activity [16] of the same molecule?
A: Its Activity is 0.3%.

Q: What about the Activity [17] of the same molecule?
A: Its Activity is 0.4%.

Q: And the Activity [18]?
A: The Activity was 97.3%.

Q: And the MIC50 [19]?
A: The MIC50 was over 8 µg/mL.

Q: What about the MIC50 [20] of the same molecule?
A: Its MIC50 is at most 0.12 µg/mL.

Q: And the MIC90 [20]?
A: Its MIC90 is over 8 µg/mL.

Q: What about the Activity [21] of the same molecule?
A: Its Activity is 2.3%.

Q: And the Activity [22]?
A: The Activity was 85.2%.

Q: What about the Activity [23] of the same molecule?
A: Its Activity is 0%.

Q: And the Activity [24]?
A: The Activity was 0%.

Q: What about the MIC50 [25] of the same molecule?
A: The MIC50 was over 8 µg/mL.

Q: What about the MIC90 [25] of the same molecule?
A: The MIC90 was over 8 µg/mL.

Q: And the Activity [26]?
A: The Activity was 2.7%.

Q: What about the Activity [27] of the same molecule?
A: The Activity was 90%.

Q: And the Activity [28]?
A: Its Activity is 12.5%.

Q: How did the Activity [1] turn out when `C[C@H]1COc2c(N3CCN(C)CC3)c(F)cc3c(=O)c(C(=O)O)cn1c23.C[C@H]1COc2c(N3CCN(C)CC3)c(F)cc3c(=O)c(C(=O)O)cn1c23.O` [LEVOFLOXACIN] was run?
A: Its Activity is 99.4%.

Q: What about the Activity [2] of the same molecule?
A: The Activity was 0.6%.

Q: What about the Activity [3] of the same molecule?
A: Its Activity is 0%.

Q: What about the MIC50 [4] of the same molecule?
A: Its MIC50 is 0.5 µg/mL.

Q: And the MIC90 [4]?
A: Its MIC90 is 1 µg/mL.
